Published values gathered from unrelated publications.
Each line is one published result; the experiments were not run side by side.
Effect on: cell growth or viability

Compound | cell line | method | concentration | time | measurement | value
CC(C)(C)c1cc(NC(=O)Nc2ccc(-c3cn4c(n3)sc3cc(OCCN5CCOCC5)ccc34)cc2)no1 | NOMO-1 | – | – | 72 h | GI50 | > 10000 nM
O=C(Nc1ccc(Cl)cc1)Nc1cccc(-c2cn(Cc3cccc(Cl)c3)nn2)c1 | MCF7 | CCK-8 | 50 µM | 48 h | viability | 92.3%
CNCCC(=O)Nc1ccccc1/N=c1\cc(-c2ccc3nc(N)oc3c2)oc2ccccc12 | MCF7 | CCK-8 | 1 µM | – | inhibition | 31.9%
CN(C)CCNC(=O)c1ccc(-c2nc3ccc4[nH]ncc4c3c3c2CCCC3)cc1 | NOMO-1 | – | – | 72 h | GI50 | 568 nM
COc1ccc(NC(=O)NCc2cn(Cc3ccccc3C)nn2)cc1 | MCF7 | CCK-8 | 50 µM | 48 h | viability | 96.3%
CN(C)CCNC(=O)c1ccc(-c2nc3ccc4[nH]ncc4c3c3c2CCCCC3)cc1 | NOMO-1 | – | – | 72 h | GI50 | 2270 nM
COc1ccc2/c(=N/c3ccccc3NC(=O)[C@H](C)N)cc(-c3ccc4c(c3)OCCO4)oc2c1 | MCF7 | CCK-8 | 1 µM | – | inhibition | 8.55%
O=C(Nc1ccc(Cl)cc1)Nc1ccc(-c2cn(Cc3ccc(Cl)cc3)nn2)cc1 | MCF7 | CCK-8 | 50 µM | 48 h | viability | 94.6%
CCc1nc(C(N)=O)c(Nc2ccc(N3CCC(N4CCN(C)CC4)CC3)c(OC)c2)nc1NC1CCOCC1 | NOMO-1 | – | – | 72 h | GI50 | 2540 nM
O=C(Nc1ccc(Cl)cc1)Nc1ccc(-c2cn(Cc3ccc(Br)cc3)nn2)cc1 | MCF7 | CCK-8 | 50 µM | 48 h | viability | 93.7%
NC(=O)C1CCCN1C(=O)Nc1ccccc1/N=c1\cc(-c2ccc3c(c2)OCCO3)oc2cc(F)ccc12 (stereo not drawn) | MCF7 | CCK-8 | 1 µM | – | inhibition | 7.19%
O=C(Nc1ccc(-c2cn(Cc3ccc(Cl)cc3)nn2)cc1)Nc1ccccc1Br | MCF7 | CCK-8 | 50 µM | 48 h | viability | 99.3%
Nc1nc2ccc(-c3c/c(=N\c4ccccc4NC(=O)C4CCNC4)c4ccccc4o3)cc2o1 (stereo not drawn) | MCF7 | CCK-8 | 1 µM | – | inhibition | 11.6%
O=C(NCc1cn(Cc2ccc(Cl)cc2)nn1)Nc1ccc(Cl)cc1 | MCF7 | CCK-8 | 50 µM | 48 h | viability | 80.8%
O=C(C[C@@H](C(F)F)n1ccc(F)n1)N1CCC(O)(Cn2cnc3c(cnn3-c3ccc(F)cc3)c2=O)CC1 | CAPAN-1 | SRB | 27.43 nM | 5 days | viability | 66.3%
COc1ccc(NC(=O)Nc2ccc(-c3cn(Cc4cccc(Cl)c4)nn3)cc2)cc1 | MCF7 | CCK-8 | 50 µM | 72 h | viability | 98.2%
Cc1n[nH]c2ccc3nc(-c4ccc(C(=O)NCCN(C)C)cc4)c4c(c3c12)CCCC4 | NOMO-1 | – | – | 72 h | GI50 | 1060 nM
COc1ccc(NC(=O)Nc2cccc(-c3cn(Cc4ccc(C)cc4)nn3)c2)cc1 | MCF7 | CCK-8 | 50 µM | 48 h | viability | 104%
Nc1ccccc1/N=c1\cc(-c2ccc3c(c2)OCO3)oc2ccccc12 | MCF7 | CCK-8 | 1 µM | – | inhibition | 7.65%
O=C(Nc1ccc(Cl)cc1)Nc1cccc(-c2cn(Cc3cccc(Br)c3)nn2)c1 | MCF7 | CCK-8 | 50 µM | 72 h | viability | 72.8%
O=C(Nc1ccc(Cl)cc1)Nc1cccc(-c2cn(Cc3ccc(Cl)cc3)nn2)c1 | MCF7 | CCK-8 | 50 µM | 48 h | viability | 104%
COc1ccc2/c(=N/c3ccccc3NC(=O)[C@@H](N)C(C)(C)C)cc(-c3ccc4c(c3)OCO4)oc2c1 | MCF7 | CCK-8 | 1 µM | – | inhibition | 14.2%
COc1ccc(NC(=O)NCc2cn(Cc3ccc(C)cc3)nn2)cc1 | MCF7 | CCK-8 | 50 µM | 72 h | viability | 101%
COc1ccc2/c(=N/c3ccccc3NC(=O)[C@@H](N)CO)cc(-c3ccc4c(c3)OCCO4)oc2c1 | MCF7 | CCK-8 | 1 µM | – | inhibition | 8.55%
Cc1ccccc1Cn1cc(-c2cccc(NC(=O)Nc3ccc(F)cc3)c2)nn1 | MCF7 | CCK-8 | 50 µM | 72 h | viability | 58.8%
CC(C)(C)[C@H](N)C(=O)Nc1ccccc1/N=c1\cc(-c2ccc3c(c2)OCO3)oc2ccccc12 | MCF7 | CCK-8 | 1 µM | – | inhibition | 21.3%
COc1ccc(NC(=O)Nc2cccc(-c3cn(Cc4ccc(Cl)cc4)nn3)c2)cc1 | MCF7 | CCK-8 | 50 µM | 72 h | viability | 104%
